In ChEMBL document CHEMBL4359823, “Switching on the activity of 1,5-diaryl-pyrrole derivatives against drug-resistant ESKAPE bacteria: Structure-activity relationships and mode of action studies” (Eur J Med Chem, 2019) one finds MIC data, which are given here for eight compounds.

Common to all, as to assay type: functional
The test system of test [1] is Enterococcus faecalis. Description: Antibacterial activity against vancomycin resistant Enterococcus faecalis NCTC12204 measured after overnight incubation by microbroth dilution method. Summed up:
(§1)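 Microbroth dilution: DMSO stocks diluted in water, 2-fold series. Overnight TSB cultures back-diluted to OD 0.01 and mixed 1:1 with compound. Incubated overnight at 37 °C; MIC taken as lowest concentration without visible growth (<0.1 OD600). Run in duplicate; matching DMSO levels checked for effect on growth.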
Background: Broth dilution looks for growth in wells or tubes with falling amounts of substance.

The test system of test [2] is Enterococcus faecalis. Description: Antibacterial activity against vancomycin resistant Enterococcus faecalis NCTC12201 measured after overnight incubation by microbroth dilution method. Summed up:
as §1

Test [3] has as its system Klebsiella pneumoniae. Description: Antibacterial activity against Klebsiella pneumoniae M6 measured after overnight incubation by microbroth dilution method. The method in brief: (§2)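 Microbroth dilution MIC. Compound DMSO stocks were diluted in water as a 2-fold series. Overnight TSB cultures were back-diluted to OD 0.01 and mixed 1:1 with compound. Plates were incubated overnight at 37 °C. MIC was the lowest concentration without visible growth (<0.1 OD600), run in duplicate.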

Test [4] relates to Staphylococcus aureus. Description: Antibacterial activity against methicillin resistant Staphylococcus aureus NCTC13277 measured after overnight incubation by microbroth dilution method. Summed up:
as §1

Test [5] concerns Pseudomonas aeruginosa. Kind of test: Antibacterial activity against Pseudomonas aeruginosa NCTC13437 measured after overnight incubation by microbroth dilution method. The method in brief: as §2
For test [6], the system named is Staphylococcus aureus. Description: Antibacterial activity against methicillin sensitive Staphylococcus aureus NCTC 6571 measured after overnight incubation by microbroth dilution method. Summed up: as §1
In test [7] the test system is Pseudomonas aeruginosa. Kind of test: Antibacterial activity against Pseudomonas aeruginosa PAO1 measured after overnight incubation by microbroth dilution method. The method in brief:
as §2

The subject of a further test is Escherichia coli. Kind of test: Antibacterial activity against Escherichia coli NCTC12923 measured after overnight incubation by microbroth dilution method. The method in brief:
as §2

In test [8] the test system is Staphylococcus aureus. Kind of test: Antibacterial activity against methicillin resistant Staphylococcus aureus NCTC13616 measured after overnight incubation by microbroth dilution method. Summed up:
as §1

The test system of test [9] is Enterococcus faecalis. Description: Antibacterial activity against vancomycin sensitive Enterococcus faecalis NCTC775 measured after overnight incubation by microbroth dilution method. Summed up:
as §1

Test [10] has as its system Acinetobacter baumannii. Description: Antibacterial activity against Acinetobacter baumannii AYE measured after overnight incubation by microbroth dilution method. The method in brief: as §2
Test [11] relates to Acinetobacter baumannii. Kind of test: Antibacterial activity against Acinetobacter baumannii ATCC 17978 measured after overnight incubation by microbroth dilution method. The method in brief: as §2
Test [12] concerns Klebsiella pneumoniae. Description: Antibacterial activity against Klebsiella pneumoniae NCTC13368 measured after overnight incubation by microbroth dilution method. The method in brief:
as §2

In brackets after ≈: the same amount, converted by molar mass.

For orientation: MIC means the lowest concentration found to suppress growth. Low values mean inhibition by little substance, high ones a need for much substance. With `Cc1c(CNCCNc2ccccc2)cc(-c2ccc(Cl)cc2)n1-c1ccc(Cl)cc1`, the MIC is 4 to 8 µg/mL (≈ 8.88 to 17.8 µM) in the test on Enterococcus faecalis [1]; 4 µg/mL (≈ 8.88 µM) in the test with Enterococcus faecalis [2]; above 128 µg/mL against Klebsiella pneumoniae [3]; 4 to 8 µg/mL (≈ 8.88 to 17.8 µM) against Staphylococcus aureus [4]; above 128 µg/mL against Pseudomonas aeruginosa [5]; 4 to 8 µg/mL (≈ 8.88 to 17.8 µM) against Staphylococcus aureus [6]. Moreover, the minimum inhibitory concentration (MIC) against Pseudomonas aeruginosa [7] was above 128 µg/mL; with Escherichia coli, above 128 µg/mL; in the test with Staphylococcus aureus [8], 4 to 8 µg/mL (≈ 8.88 to 17.8 µM); in the test on Enterococcus faecalis [9], 4 µg/mL (≈ 8.88 µM); in the test on Acinetobacter baumannii [10], above 128 µg/mL; in the test on Acinetobacter baumannii [11] it was above 128 µg/mL. In the test on Klebsiella pneumoniae [12], this compound came in with a minimum inhibitory concentration (MIC) above 128 µg/mL.

For the compound `Cc1c(CNC2CCCCC2)cc(-c2ccc(Cl)cc2)n1-c1ccc(O)cc1`, the MIC in the test on Enterococcus faecalis [1] is 32 µg/mL (≈ 81 µM); in the test on Enterococcus faecalis [2], 32 µg/mL (≈ 81 µM); with Klebsiella pneumoniae [3], above 128 µg/mL; in the test on Staphylococcus aureus [4] it was 32 µg/mL (≈ 81 µM); against Pseudomonas aeruginosa [5], above 128 µg/mL; against Staphylococcus aureus [6], 32 µg/mL (≈ 81 µM). The MIC is above 128 µg/mL in the test with Pseudomonas aeruginosa [7]; above 128 µg/mL against Escherichia coli; 8 to 64 µg/mL (≈ 20.3 to 162 µM) with Staphylococcus aureus [8]; 64 µg/mL (≈ 162 µM) in the test on Enterococcus faecalis [9]; above 128 µg/mL with Acinetobacter baumannii [10]; 128 µg/mL (≈ 324 µM) in the test with Acinetobacter baumannii [11]. In the test with Klebsiella pneumoniae [12], this compound returned an MIC above 128 µg/mL.

For `Cc1c(CNC2CCCCCC2)cc(-c2ccc(Cl)cc2)n1-c1ccc(Cl)cc1`, the minimum inhibitory concentration (MIC) in the test on Enterococcus faecalis [1] is 2 µg/mL (≈ 4.68 µM); against Enterococcus faecalis [2], 2 µg/mL (≈ 4.68 µM); in the test with Klebsiella pneumoniae [3] it was above 128 µg/mL; in the test on Staphylococcus aureus [4], 4 µg/mL (≈ 9.36 µM); in the test on Pseudomonas aeruginosa [5], 128 µg/mL (≈ 299 µM); in the test on Staphylococcus aureus [6] it was 4 µg/mL (≈ 9.36 µM). The MIC in the test on Pseudomonas aeruginosa [7] is 128 µg/mL (≈ 299 µM); against Escherichia coli it was above 128 µg/mL; in the test on Staphylococcus aureus [8], 4 µg/mL (≈ 9.36 µM); against Enterococcus faecalis [9], 4 µg/mL (≈ 9.36 µM); in the test on Acinetobacter baumannii [10], 128 µg/mL (≈ 299 µM); in the test with Acinetobacter baumannii [11], 64 µg/mL (≈ 150 µM). In the test on Klebsiella pneumoniae [12], this compound returned an MIC above 128 µg/mL.

In the case of `Cc1c(CNC2CCCCC2)cc(-c2ccc(Cl)cc2)n1-c1ccc(Cl)cc1Cl`, the minimum inhibitory concentration (MIC) was 2 µg/mL (≈ 4.47 µM) in the test with Enterococcus faecalis [1]; 4 µg/mL (≈ 8.93 µM) in the test on Enterococcus faecalis [2]; above 128 µg/mL against Klebsiella pneumoniae [3]; 4 µg/mL (≈ 8.93 µM) in the test on Staphylococcus aureus [4]; above 128 µg/mL against Pseudomonas aeruginosa [5]; 4 µg/mL (≈ 8.93 µM) in the test on Staphylococcus aureus [6]. For the same compound, the MIC against Pseudomonas aeruginosa [7] is above 128 µg/mL; with Escherichia coli, above 128 µg/mL; in the test on Staphylococcus aureus [8], 4 µg/mL (≈ 8.93 µM); in the test with Enterococcus faecalis [9], 4 µg/mL (≈ 8.93 µM); against Acinetobacter baumannii [10], above 128 µg/mL; in the test with Acinetobacter baumannii [11], 128 µg/mL (≈ 286 µM). Besides, in the test with Klebsiella pneumoniae [12], the minimal inhibitory concentration (MIC) was above 128 µg/mL.

Take `Cc1c(CNC2CCC(O)CC2)cc(-c2ccc(Cl)cc2)n1-c1ccc(Cl)cc1` (centres undefined): the MIC in the test on Enterococcus faecalis [1] was 8 µg/mL (≈ 18.6 µM); against Enterococcus faecalis [2], 16 µg/mL (≈ 37.3 µM); with Klebsiella pneumoniae [3], above 128 µg/mL; against Staphylococcus aureus [4] it was 16 µg/mL (≈ 37.3 µM); in the test on Pseudomonas aeruginosa [5], above 128 µg/mL; against Staphylococcus aureus [6], 16 µg/mL (≈ 37.3 µM). Further, the MIC with Pseudomonas aeruginosa [7] was above 128 µg/mL; in the test on Escherichia coli it was above 128 µg/mL; with Staphylococcus aureus [8] it was 16 µg/mL (≈ 37.3 µM); against Enterococcus faecalis [9] it was 16 µg/mL (≈ 37.3 µM); in the test on Acinetobacter baumannii [10], 128 µg/mL (≈ 298 µM); in the test on Acinetobacter baumannii [11], 64 µg/mL (≈ 149 µM). The compound further returned a minimum inhibitory concentration (MIC) in the test on Klebsiella pneumoniae [12] above 128 µg/mL.

Regarding `COc1ccc(-n2c(-c3ccc(Cl)cc3)cc(CNC3CCCCC3)c2C)cc1`, the MIC against Enterococcus faecalis [1] was 8 µg/mL (≈ 19.6 µM); against Enterococcus faecalis [2], 8 µg/mL (≈ 19.6 µM); against Klebsiella pneumoniae [3] it was above 128 µg/mL; against Staphylococcus aureus [4], 16 µg/mL (≈ 39.1 µM); in the test on Pseudomonas aeruginosa [5], above 128 µg/mL; against Staphylococcus aureus [6] it was 16 µg/mL (≈ 39.1 µM). The MIC with Pseudomonas aeruginosa [7] was above 128 µg/mL; in the test on Escherichia coli, above 128 µg/mL; with Staphylococcus aureus [8], 16 µg/mL (≈ 39.1 µM); against Enterococcus faecalis [9] it was 8 µg/mL (≈ 19.6 µM); in the test with Acinetobacter baumannii [10], above 128 µg/mL; in the test with Acinetobacter baumannii [11], 128 µg/mL (≈ 313 µM). Also, in the test with Klebsiella pneumoniae [12], the MIC is above 128 µg/mL.

In the case of `Cc1ccc(C)c(-n2c(-c3ccc(Cl)cc3)cc(CNC3CCCCC3)c2C)c1`, the minimal inhibitory concentration (MIC) in the test with Enterococcus faecalis [1] was 2 µg/mL (≈ 4.91 µM); in the test with Enterococcus faecalis [2], 4 µg/mL (≈ 9.83 µM); against Klebsiella pneumoniae [3], above 128 µg/mL; against Staphylococcus aureus [4], 8 µg/mL (≈ 19.7 µM); against Pseudomonas aeruginosa [5] it was above 128 µg/mL; with Staphylococcus aureus [6], 4 µg/mL (≈ 9.83 µM). Moreover, the minimum inhibitory concentration (MIC) is above 128 µg/mL in the test with Pseudomonas aeruginosa [7]; above 128 µg/mL in the test with Escherichia coli; 4 µg/mL (≈ 9.83 µM) in the test with Staphylococcus aureus [8]; 4 µg/mL (≈ 9.83 µM) with Enterococcus faecalis [9]; above 128 µg/mL against Acinetobacter baumannii [10]; 64 µg/mL (≈ 157 µM) in the test with Acinetobacter baumannii [11]. Moreover, the MIC against Klebsiella pneumoniae [12] is above 128 µg/mL.

In the case of `Cc1c(CNCCCCCCCCNC(=N)N)cc(-c2ccc(Cl)cc2)n1-c1ccc(Cl)cc1`, the MIC amounted to 4 µg/mL (≈ 7.99 µM) with Enterococcus faecalis [1]; 8 µg/mL (≈ 16 µM) with Enterococcus faecalis [2]; 16 µg/mL (≈ 32 µM) in the test on Klebsiella pneumoniae [3]; 4 µg/mL (≈ 7.99 µM) in the test on Staphylococcus aureus [4]; 64 µg/mL (≈ 128 µM) with Pseudomonas aeruginosa [5]; 4 µg/mL (≈ 7.99 µM) with Staphylococcus aureus [6]. In addition, the minimal inhibitory concentration (MIC) in the test with Pseudomonas aeruginosa [7] was determined as 128 µg/mL (≈ 256 µM); against Escherichia coli, 8 µg/mL (≈ 16 µM); in the test with Staphylococcus aureus [8], 4 µg/mL (≈ 7.99 µM); in the test with Enterococcus faecalis [9], 8 µg/mL (≈ 16 µM); against Acinetobacter baumannii [10], 32 µg/mL (≈ 63.9 µM); in the test on Acinetobacter baumannii [11], 8 µg/mL (≈ 16 µM). For the same compound, the minimum inhibitory concentration (MIC) with Klebsiella pneumoniae [12] came to 32 µg/mL (≈ 63.9 µM).
